Assay results published in ChEMBL document CHEMBL4706649, “Design, synthesis and biological evaluation of new benzoxazolone/benzothiazolone derivatives as multi-target agents against Alzheimer's disease” (Eur J Med Chem, 2021).
pIC50: −log10 of the molar value. Active and inactive are the calls of the source. The calls are words filed in the database; no cut-off is given here.

Tests used:
[1] = molecular target: Cholinesterase (Equus caballus) (UniProt P81908); experiment: Inhibition of equine serum BChE at 100 uM using butyrylthiocholine iodide as substrate preincubated for 10 mins followed by substrate addition and measured for 10 mins by Ellman's method relative to control; conditions: time 20.0 min
In short: (§1)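 Ellman single-concentration screen in 50 mM Tris-HCl pH 8.0 with DTNB (6.8 mM stock) and 1% DMSO. Enzyme solution 0.4 U/mL AChE or 0.8 U/mL BChE. Compound and enzyme preincubated 10 min at 25 °C, then ATI (10 mM stock) or BTI (30 mM stock) added. A412 followed for 10 min, blank-subtracted, % inhibition versus no-compound control. Triplicate.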

[2] = Induction of apoptosis in mouse 3T3 cells assessed as viable cells at 10 uM measured after 24 hrs by Annexin V-FITC/propidium iodide staining based flow cytometry (reference value: 98.83 to 99%); type: cell-based; conditions: read-out: Activity
In short: (§2)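 3T3 fibroblasts exposed to compound for 24 h, with untreated cells as negative control. Cells trypsinized, PBS-washed, stained with Annexin V-FITC and PI by kit protocol, then analysed by flow cytometry. Populations: live (Annexin−/PI−), early apoptotic (Annexin+/PI−), late apoptotic (Annexin+/PI+) and dead (Annexin−/PI+). Percentages given as mean ± SD.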

[3] = Cytotoxicity against mouse 3T3 cells assessed as cell viability at 1 uM measured after 24 hrs by MTT assay relative to control; type: cell-based; conditions: read-out: Activity
In short: (§3)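 3T3 fibroblasts (ATCC CCL92) grown as adherent monolayers in DMEM with 10% inactivated FBS, 2 mM L-glutamine and penicillin/streptomycin at 37 °C, 5% CO2. Cells exposed to compounds for 24 h. MTT added for 4 h, formazan dissolved in SDS for 24 h, OD read at 570 nm. Viability given as % of untreated OD; at least triplicate, mean ± SD.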

[4] = Induction of apoptosis in mouse 3T3 cells assessed as necrotic cells at 10 uM measured after 24 hrs by Annexin V-FITC/propidium iodide staining based flow cytometry (reference value: 0%); type: cell-based; conditions: 3t3, 24 h; in short: as §2
[5] = Cytotoxicity against mouse 3T3 cells assessed as cell viability at 10 uM measured after 24 hrs by MTT assay relative to control; type: cell-based; conditions: read-out: Activity; in short: as §3
THP-1 [6] = experiment: Antiinflammatory activity in LPS-induced human THP-1 cells assessed as reduction in IL1beta release at 10 uM peincubated for 1 hr followed by LPS stimulation and measured after 24 hrs by EIA; type: functional, cell-based; conditions: time 25.0 hrs
In short: (§4)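 THP-1 cells grown in RPMI 1640 with 10% FCS, penicillin and streptomycin at 37 °C, 5% CO2, then plated overnight at 4×10⁴ cells/well. Test compound added 1 h before 100 ng/ml E. coli O111:B4 LPS; 24 h incubation. Untreated and LPS-only controls. […]; cytokine read by EIA at 450 nm against a standard curve. At least triplicate.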

THP-1 [7] = experiment: Antiinflammatory activity in LPS-induced human THP-1 cells assessed as reduction in IL6 release at 10 uM peincubated for 1 hr followed by LPS stimulation and measured after 24 hrs by EIA; type: functional, cell-based; conditions: time 25.0 hrs; in short: as §4
[8] = molecular target: Acetylcholinesterase (Electrophorus electricus) (UniProt O42275); experiment: Inhibition of electric eel AChE at 100 uM using acetylthiocholine iodide as substrate preincubated for 10 mins followed by substrate addition and measured for 10 mins by Ellman's method relative to control; conditions: time 20.0 min; in short: as §1
Acetylcholinesterase [9] = molecular target: Acetylcholinesterase (Electrophorus electricus, UniProt O42275); experiment: Inhibition of electric eel AChE using acetylthiocholine iodide as substrate preincubated for 10 mins followed by substrate addition and measured for 10 mins by Ellman's method
[10] = Antioxidant activity assessed as trolox equivalent of AAPH radical scavenging activity at 10 uM measured every min for 90 mins by ORAC-FL assay; type: functional
In short: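 ORAC-FL in 75 mM phosphate buffer pH 7.4. Sample and fluorescein (150 nM final) preincubated 15 min at 37 °C, then AAPH (12 mM final) added. Fluorescence (ex 485/em 535 nm) read each minute for 90 min. Net AUC after blank subtraction, converted to Trolox equivalents from a Trolox curve (0.5–8, final; Trolox = 1). Duplicate wells, three independent assays.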

THP-1 [11] = experiment: Antiinflammatory activity in LPS-induced human THP-1 cells assessed as reduction in TNFalpha release at 10 uM peincubated for 1 hr followed by LPS stimulation and measured after 24 hrs by EIA; type: functional, cell-based; conditions: time 25.0 hrs; in short: as §4
THP-1 [12] = experiment: Antiinflammatory activity in LPS-induced human THP-1 cells assessed as reduction in nitric oxide release at 10 uM peincubated for 1 hr followed by LPS stimulation and measured after 24 hrs by ELISA; type: functional, cell-based; conditions: time 25.0 hrs
In short: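 THP-1 cells plated overnight at 4×10⁴ cells/well, given test compound 1 h before 100 ng/ml LPS (E. coli O111:B4), then incubated 24 h. Cell-free supernatants stored at −20 °C, then NO measured by ELISA kit (sensitivity 1,12 […]) from a standard curve. Untreated cells as negative control, LPS-only as positive control. At least triplicate.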

Acetylcholinesterase [13] = molecular target: Acetylcholinesterase (Homo sapiens, UniProt P22303); experiment: Inhibition of recombinant human AChE expressed in HEK293 cells using acetylthiocholine iodide as substrate preincubated for 10 mins followed by substrate addition and measured for 10 mins by Ellman's method
[14] = molecular target: Amyloid-beta precursor protein (Homo sapiens) (UniProt P05067); experiment: Inhibition of amyloid beta (1 to 42) (unknown origin) self-induced aggregation at 50 uM by Thioflavin T based fluorometric assay relative to control
In short: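 Thioflavin T fluorometric assay of Aβ1-42 self-aggregation, with inhibitor and Aβ42 both at 50 (equimolar). Samples dissolved in DMSO. Result given as % inhibition, mean of two independent experiments each run in triplicate.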

[15] = Induction of apoptosis in mouse 3T3 cells assessed as early apoptotic cells at 10 uM measured after 24 hrs by Annexin V-FITC/propidium iodide staining based flow cytometry (Rvb <= 0.97%); type: cell-based; conditions: 3t3, 24 h; in short: as §2
[16] = Induction of apoptosis in mouse 3T3 cells assessed as late apoptotic cells at 10 uM measured after 24 hrs by Annexin V-FITC/propidium iodide staining based flow cytometry (reference value: 0.1 to 0.13%); type: cell-based; conditions: 3t3, 24 h; in short: as §2
[17] = Cytotoxicity against mouse 3T3 cells assessed as cell viability at 0.1 uM measured after 24 hrs by MTT assay relative to control; type: cell-based; conditions: read-out: Activity; in short: as §3
Cholinesterase [18] = molecular target: Cholinesterase (Homo sapiens, UniProt P06276); experiment: Inhibition of recombinant human BChE using butyrylthiocholine iodide as substrate preincubated for 10 mins followed by substrate addition and measured for 10 mins by Ellman's method
In short: (§5)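 BChE (0.8 U/mL solution) preincubated with inhibitor 10 min at 25 °C in Tris-HCl pH 8.0 with DTNB and 1% DMSO, then BTI (30 mM stock) added. A412 read over 10 min, blank-corrected. IC50 from log[inhibitor] versus % inhibition. Triplicate, mean ± SD.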

Cholinesterase [19] = molecular target: Cholinesterase (Equus caballus, UniProt P81908); experiment: Inhibition of equine serum BChE using butyrylthiocholine iodide as substrate preincubated for 10 mins followed by substrate addition and measured for 10 mins by Ellman's method; in short: as §5
Homo sapiens [20] = species on record: Homo sapiens; experiment: Reversible inhibition of recombinant human BChE assessed as residual activity at IC50 using butyrylthiocholine iodide as substrate preincubated for 30 mins followed by 100-fold dilution in presence of substrate and measured after 15 mins by Ellman's method relative to control; conditions: time 45.0 min
Homo sapiens [21] = species on record: Homo sapiens; experiment: Reversible inhibition of recombinant human BChE assessed as residual activity at 0.1 times IC50 using butyrylthiocholine iodide as substrate preincubated for 30 mins followed by 100-fold dilution in presence of substrate and measured after 15 mins by Ellman's method relative to control; conditions: time 45.0 min

Cholinesterase (Equus caballus), sequence (P81908 whole entry): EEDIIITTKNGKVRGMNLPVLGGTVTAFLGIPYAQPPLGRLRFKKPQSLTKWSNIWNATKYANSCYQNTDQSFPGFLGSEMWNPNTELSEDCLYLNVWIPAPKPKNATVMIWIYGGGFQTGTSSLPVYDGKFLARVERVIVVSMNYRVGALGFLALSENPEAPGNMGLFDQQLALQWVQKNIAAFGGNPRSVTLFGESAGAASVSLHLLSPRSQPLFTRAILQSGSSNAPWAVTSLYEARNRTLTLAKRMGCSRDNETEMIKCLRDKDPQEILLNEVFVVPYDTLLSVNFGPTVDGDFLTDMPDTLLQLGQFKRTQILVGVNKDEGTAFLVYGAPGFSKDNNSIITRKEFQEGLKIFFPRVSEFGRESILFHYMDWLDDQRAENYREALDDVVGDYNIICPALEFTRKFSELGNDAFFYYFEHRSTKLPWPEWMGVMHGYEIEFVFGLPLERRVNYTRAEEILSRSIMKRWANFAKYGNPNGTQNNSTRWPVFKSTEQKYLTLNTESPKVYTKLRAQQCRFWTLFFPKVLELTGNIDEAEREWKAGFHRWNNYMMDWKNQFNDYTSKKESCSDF
Amyloid-beta precursor protein (Homo sapiens), sequence (P05067 whole entry): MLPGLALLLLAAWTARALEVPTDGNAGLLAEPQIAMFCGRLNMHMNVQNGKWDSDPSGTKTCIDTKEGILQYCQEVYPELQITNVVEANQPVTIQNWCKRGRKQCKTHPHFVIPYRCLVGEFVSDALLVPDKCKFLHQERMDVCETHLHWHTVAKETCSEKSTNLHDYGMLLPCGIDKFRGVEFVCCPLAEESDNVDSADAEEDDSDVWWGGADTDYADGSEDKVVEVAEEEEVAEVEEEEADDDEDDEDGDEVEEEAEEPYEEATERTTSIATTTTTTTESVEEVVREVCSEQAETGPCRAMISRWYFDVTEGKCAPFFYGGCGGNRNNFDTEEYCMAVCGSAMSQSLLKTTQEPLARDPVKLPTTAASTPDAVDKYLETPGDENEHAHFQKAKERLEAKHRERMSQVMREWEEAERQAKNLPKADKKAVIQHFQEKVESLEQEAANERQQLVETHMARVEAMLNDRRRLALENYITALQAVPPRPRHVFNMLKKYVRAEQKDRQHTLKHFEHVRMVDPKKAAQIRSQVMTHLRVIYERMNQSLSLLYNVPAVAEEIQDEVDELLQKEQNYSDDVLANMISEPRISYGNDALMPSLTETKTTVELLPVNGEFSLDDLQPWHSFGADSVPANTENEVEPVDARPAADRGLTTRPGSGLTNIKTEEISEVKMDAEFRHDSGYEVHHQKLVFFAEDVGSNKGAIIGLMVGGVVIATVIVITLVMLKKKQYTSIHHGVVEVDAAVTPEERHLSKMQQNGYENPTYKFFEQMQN
Acetylcholinesterase (Electrophorus electricus), sequence (O42275 24-633 limits assumed): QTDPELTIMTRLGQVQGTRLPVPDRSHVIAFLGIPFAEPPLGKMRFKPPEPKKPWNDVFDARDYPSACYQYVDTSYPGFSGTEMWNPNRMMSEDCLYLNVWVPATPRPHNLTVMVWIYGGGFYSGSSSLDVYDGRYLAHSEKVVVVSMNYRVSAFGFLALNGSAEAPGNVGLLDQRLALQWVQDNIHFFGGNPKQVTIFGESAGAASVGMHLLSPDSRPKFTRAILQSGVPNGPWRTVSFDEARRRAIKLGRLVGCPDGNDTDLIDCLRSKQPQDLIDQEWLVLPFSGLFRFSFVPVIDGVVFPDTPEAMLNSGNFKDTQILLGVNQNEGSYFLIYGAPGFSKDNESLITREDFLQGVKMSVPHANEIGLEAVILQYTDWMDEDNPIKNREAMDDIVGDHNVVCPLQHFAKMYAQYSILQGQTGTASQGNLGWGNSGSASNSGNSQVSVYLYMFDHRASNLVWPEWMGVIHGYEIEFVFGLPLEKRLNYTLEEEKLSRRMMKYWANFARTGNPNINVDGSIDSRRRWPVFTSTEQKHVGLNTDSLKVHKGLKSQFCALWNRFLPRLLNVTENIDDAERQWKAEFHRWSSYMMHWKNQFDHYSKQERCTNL
Cholinesterase (Equus caballus, UniProt P81908), sequence (P81908 whole entry): as the sequence (P81908 whole entry) above
Acetylcholinesterase (Homo sapiens, UniProt P22303), sequence (P22303 whole entry): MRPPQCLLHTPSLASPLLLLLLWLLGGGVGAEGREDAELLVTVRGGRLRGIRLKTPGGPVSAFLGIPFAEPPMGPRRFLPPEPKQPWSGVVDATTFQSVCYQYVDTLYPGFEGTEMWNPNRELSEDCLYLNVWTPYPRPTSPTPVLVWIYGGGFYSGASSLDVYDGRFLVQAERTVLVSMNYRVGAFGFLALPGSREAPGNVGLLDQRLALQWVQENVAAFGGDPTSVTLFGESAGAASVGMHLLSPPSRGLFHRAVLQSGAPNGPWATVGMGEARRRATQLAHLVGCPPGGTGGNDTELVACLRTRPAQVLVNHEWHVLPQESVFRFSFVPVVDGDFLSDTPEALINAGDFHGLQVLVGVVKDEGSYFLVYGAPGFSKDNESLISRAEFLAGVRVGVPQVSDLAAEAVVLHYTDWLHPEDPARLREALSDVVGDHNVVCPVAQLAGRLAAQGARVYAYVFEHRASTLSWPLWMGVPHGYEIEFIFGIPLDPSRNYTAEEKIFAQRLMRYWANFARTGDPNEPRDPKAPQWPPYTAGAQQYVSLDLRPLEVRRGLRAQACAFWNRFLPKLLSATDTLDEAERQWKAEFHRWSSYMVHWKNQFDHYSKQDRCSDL
Cholinesterase (Homo sapiens, UniProt P06276), sequence (P06276 whole entry): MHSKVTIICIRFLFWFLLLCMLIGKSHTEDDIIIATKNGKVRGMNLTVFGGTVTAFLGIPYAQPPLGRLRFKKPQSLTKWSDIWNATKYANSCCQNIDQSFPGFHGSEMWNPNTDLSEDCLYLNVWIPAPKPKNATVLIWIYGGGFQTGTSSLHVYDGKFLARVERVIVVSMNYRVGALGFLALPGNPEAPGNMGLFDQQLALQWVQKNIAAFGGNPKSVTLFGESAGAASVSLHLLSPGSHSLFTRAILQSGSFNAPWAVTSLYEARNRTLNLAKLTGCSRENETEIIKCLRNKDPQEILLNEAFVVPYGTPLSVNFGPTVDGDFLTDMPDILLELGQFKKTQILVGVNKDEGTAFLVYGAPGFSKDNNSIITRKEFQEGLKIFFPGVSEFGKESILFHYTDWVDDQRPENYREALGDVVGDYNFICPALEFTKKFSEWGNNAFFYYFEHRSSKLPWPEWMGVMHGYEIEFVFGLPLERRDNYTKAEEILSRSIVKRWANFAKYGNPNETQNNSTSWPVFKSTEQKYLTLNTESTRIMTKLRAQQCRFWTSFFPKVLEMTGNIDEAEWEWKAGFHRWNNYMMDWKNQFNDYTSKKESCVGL
Acetylcholinesterase (Electrophorus electricus, UniProt O42275), sequence (O42275 whole entry): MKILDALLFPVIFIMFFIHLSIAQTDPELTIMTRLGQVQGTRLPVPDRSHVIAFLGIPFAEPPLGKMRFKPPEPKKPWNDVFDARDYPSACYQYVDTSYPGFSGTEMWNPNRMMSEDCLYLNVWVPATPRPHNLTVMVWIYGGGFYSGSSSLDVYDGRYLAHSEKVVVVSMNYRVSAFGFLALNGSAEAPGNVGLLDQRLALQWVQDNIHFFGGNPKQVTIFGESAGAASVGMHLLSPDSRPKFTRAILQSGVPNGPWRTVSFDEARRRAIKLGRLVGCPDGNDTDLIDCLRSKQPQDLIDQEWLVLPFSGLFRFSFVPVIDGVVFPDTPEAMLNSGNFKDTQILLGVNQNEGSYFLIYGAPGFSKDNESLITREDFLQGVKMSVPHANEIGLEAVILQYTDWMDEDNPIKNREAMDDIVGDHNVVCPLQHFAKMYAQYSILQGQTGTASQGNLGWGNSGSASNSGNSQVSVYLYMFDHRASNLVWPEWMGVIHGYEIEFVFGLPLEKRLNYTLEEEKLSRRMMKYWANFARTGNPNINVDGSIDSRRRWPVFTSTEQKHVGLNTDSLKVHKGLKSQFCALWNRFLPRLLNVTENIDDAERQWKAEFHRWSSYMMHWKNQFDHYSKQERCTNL

SMILES | inhibition [1] [%] | viability at 24 h, 10 µM [2] [%] | viability at 24 h, 1 µM [3] [%] | Activity [4] | viability at 24 h, 10 µM [5] [%] | Activity (THP-1 [6]) | Activity (THP-1 [7]) | inhibition [8] [%] | Activity [10] [equiv] | Activity (THP-1 [11]) | Activity (THP-1 [12]) | inhibition [14] [%] | Activity [15] [%] | Activity [16] [%] | viability at 24 h, 0.1 µM [17] [%] | Activity (Homo sapiens [20]) [%] | Activity (Homo sapiens [21]) [%] | further results
Cn1c(=O)sc2cc(C(=O)CCN3CCN(Cc4ccccc4)CC3)ccc21 | < 10 | 98.3 | 99.3 | 0.4% | 92.6 | Active | Active | 99 | 3.7 | Active | Active | 57.5 | 1.03 | 0.1 | 102 |  |  | pIC50 (Acetylcholinesterase [9]): 6.47; pIC50 (Acetylcholinesterase [13]): 6.34
Cn1c(=O)sc2cc(NC(=O)CCCCN3CCC(c4ccccc4)CC3)ccc21 | 96 | 93.8 | 97.1 | <= 0.23% | 93.6 | Active | Active | 30 | 2.61 | Active | Active | 55.6 | 1.73 | 0.33 | 98.9 | 81.5 | 98.4 | pIC50 (Cholinesterase [18]): 5.59; pIC50 (Cholinesterase [19]): 5.53
COc1cc2c(cc1OC)C(=O)C(CC1CCN(Cc3ccccc3)CC1)C2 (configuration not stated) |  |  |  |  |  | Active | Active |  |  | Active | Active |  |  |  |  | 90.2 | 95.4 | 
